The sample as a whole holds a higher share of hits than the screen did.
RORA inh = blocks the human nuclear receptor RORA. P35398. CHO-K1 Gal4-RORA LBD luciferase reporter, luminescence. inhibition, % at 10 µM. hit rate 0.43% among 65,000. AID 561;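 active = inhibition above the mean of all tested compounds plus 3 SD, cut at about 52% in these data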
Target sequence (P35398 whole entry, looked up, the tested form may be a part): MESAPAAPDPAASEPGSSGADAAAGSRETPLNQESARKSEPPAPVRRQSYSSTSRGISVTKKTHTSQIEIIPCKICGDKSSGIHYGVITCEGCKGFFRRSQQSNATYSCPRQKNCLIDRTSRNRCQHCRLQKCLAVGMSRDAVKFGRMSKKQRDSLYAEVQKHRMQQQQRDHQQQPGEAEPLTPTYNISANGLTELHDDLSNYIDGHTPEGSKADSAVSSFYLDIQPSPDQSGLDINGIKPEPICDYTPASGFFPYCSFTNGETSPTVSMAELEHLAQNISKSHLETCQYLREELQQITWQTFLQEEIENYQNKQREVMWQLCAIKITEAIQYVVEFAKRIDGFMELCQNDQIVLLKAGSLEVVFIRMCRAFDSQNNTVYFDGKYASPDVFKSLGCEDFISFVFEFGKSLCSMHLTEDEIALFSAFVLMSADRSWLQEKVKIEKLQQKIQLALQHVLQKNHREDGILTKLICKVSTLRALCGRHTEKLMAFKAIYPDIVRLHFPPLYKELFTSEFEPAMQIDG
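System: transiently transfected CHO-K1 cells, Gal4-DBD/human RORA-LBD fusion plus 5xGal4-luciferase reporter. Doses: one dose of 10 µM final. Timing: 20 h compound treatment, 37 °C. Measured by: luminescence. Evaluation: % inhibition of basal luciferase versus +RORA/-RORA DMSO controls. Benchmarks: mock-transfected cells as 100%, +RORA DMSO cells as 0%. Replicates: single test per compound.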
Hits are given with their value; n = inactive.

SMILES | RORA inh
CC(=O)C(C)Oc1ccc2c3c(c(=O)oc2c1C)CCCC3 (configuration not stated) | n
Cc1cc(C(=O)CN2C(=O)c3ccccc3S2(=O)=O)c(C)n1CC1CCCO1 (configuration not stated) | 61.7
COc1cccc(C2=N/C(=C\N(C)C)C(=O)O2)c1 | n
Clc1nc2sccn2c1/C=N/n1cnc2ccccc21 | n
NC(=O)c1nn(-c2ccccc2)nc1N | n
Cn1c(-n2c(CCN3C(=O)c4ccccc4C3=O)nc3ccccc3c2=O)nc2ccccc21 | n
O=C(CCCN1C(=O)c2ccccc2C1=O)N1CCC(c2ccccc2)C1 (configuration not stated) | n
COc1ccc(C(=O)Nn2c(SCC(=O)NCc3ccco3)nc3ccccc3c2=O)cc1 | 59
CSCCC(NC(=O)c1ccco1)C(=O)O (configuration not stated) | n
CC(=O)CC1OC(=O)C(Br)=C1NCc1ccccc1 (configuration not stated) | 62.8
COc1ccc(CNC(=O)CCCCCn2c(SCC#N)nc3cc4c(cc3c2=O)OCO4)cc1 | n
COc1ccc(CCNc2ncnc3c2oc2ccccc23)cc1OC | 84
Cn1c(CCNC(=O)c2ccccc2F)nnc1SCc1nc2ccccc2c(=O)[nH]1 | n
COc1cccc(OC)c1-c1nn2c(-c3ccccc3Cl)nnc2s1 | n
CC(C)(C)NC(=O)CSc1n[nH]c(=O)n1-c1ccccc1 | n
c1ccc2nc(-c3nc4ccccc4o3)ccc2c1 | 58
COc1cc2c(cc1OC)CN(C(=O)CSc1nc(N)c(C#N)cc1C#N)CC2 | n
CCN1CCN(C(=O)C2c3cc(OC)c(OC)cc3C(=O)N(C)C2c2ccc(SC)cc2)CC1 (configuration not stated) | n
CC(C)OC(=O)C(NC(=O)c1ccccc1)=C1CCCCC1 | n
CCOC(=O)c1c(NC(=O)CSc2nnnn2C)sc(CC)c1C | n
CCC(C)(C)n1nnnc1C(c1ccc(N(C)C)cc1)N1CCN(C2CCCCC2)CC1 (configuration not stated) | n
O=C(Nc1ccccc1C(=O)N1CCOCC1)c1ccncc1 | n
CCC(CO)NCCNC(CC)CO (configuration not stated) | n
CCOc1ccc(C2=Nn3c(nnc3-c3ccccc3OC)SC2)cc1 | 54.0
CCOc1ccccc1C1CC(=O)Nc2cc(OC)c(OC)c(OC)c21 (configuration not stated) | n
SMILES | RORA inh
O=C(NC1CCN(Cc2ccccc2)CC1)C1CCCN(S(=O)(=O)c2cccc3nonc23)C1 (configuration not stated) | n
O=S(=O)(NCCOC12CC3CC(CC(C3)C1)C2)c1cccc2nsnc12 | n
O=C1CCn2nc(-c3ccc(Cl)cc3)cc2N1 | n
Cc1nnc(Sc2nc(Sc3nnc(C)s3)nc(N3CCN(C)CC3)n2)s1 | 93.4
Nc1nc(-c2ccc3c(c2)OCCO3)cs1 | n
COc1ccccc1NC(=O)COc1ccc(/C=N/n2cnnc2)cc1OC | n
O=C(Cc1cn2ccsc2n1)NCCc1ccc(F)cc1 | n
Cc1cccc(NC(=O)CSc2nnc(-c3cc(C)n(-c4ccccc4)c3C)o2)c1C | 62.8
O=P(O)(CCc1ccccn1)CN1CCCCC1 | n
COc1cccc(-c2cc(C(=O)N3C(C)CCCC3C)no2)c1 (configuration not stated) | n
O=C(c1ccccc1)c1ccc(N2CCOCC2)c(F)c1 | n
CC(C)(C)C(=O)CSc1nccc(=O)[nH]1 | n
COc1ccc(O)c(C(=O)CC(=O)c2ccc(F)cc2)c1 | 58
O=C(Cn1cnc2ccccc2c1=O)NCC(=O)N1CCN(c2ccccn2)CC1 | n
CCOCCn1c(CN(Cc2ccccc2)Cc2ccccc2)nc2c1c(=O)n(C)c(=O)n2C | n
Cc1nc2nc(COc3ccccc3)[nH]n2c(=O)c1Cl | n
COc1ccc(CCNc2nnc(Sc3nnnn3-c3ccccc3)s2)cc1OC | 68.9
CN(C)S(=O)(=O)n1cnc(-c2ccccc2)c1-c1ccccc1 | n
CN(C)c1ccc(NC(=O)c2ccc(COc3cccc(Cl)c3)o2)cc1 | n
Cc1ccc(-c2nnc(CSc3nncn3N)o2)cc1 | n
O=C(C1CC(=O)N(c2ccccc2)C1)N1CCN(C2=NS(=O)(=O)c3ccccc32)CC1 (configuration not stated) | n
Cc1c(NC(=O)CCC(=O)N2CCCCC2)c(=O)n(-c2ccccc2)n1C | n
CN(C)CCN1C(=O)C(=O)/C(=C(/O)c2ccc(F)cc2)C1c1ccccc1 (configuration not stated) | n
Cc1ccc(-c2nnc(SCC(=O)Nc3ccccc3F)o2)cc1 | 63.2
O=c1c2ccccc2cnn1-c1nc2ccccc2s1 | 90.0
SMILES | RORA inh
CSc1nnc(Cn2c(=O)sc3ccccc32)n1-c1ccccc1C | n
Cc1ccc2c(c1)c1ncnc(N3CCC4(CC3)OCCO4)c1n2C | n
O=c1cnc2ccccc2n1CC1CCCCC1 | n
COc1ccc(C(=O)NC(=O)Nc2cc(C)ccn2)cc1 | 70
Cc1oc(-c2ccc3c(c2)OCCO3)cc1C(=O)NC(CCC(=O)O)C(=O)O (configuration not stated) | n
COc1nc(C)ccc1-c1noc(-c2ccccn2)n1 | n
COc1ccc2[nH]c(C)c(CN3CCC(C)CC3)c(=O)c2c1 | n
Cc1ccnc2nc(C(=O)N3CCN(S(=O)(=O)c4ccccc4)CC3)nn12 | n
CCOC(=O)N1CCN(C(=O)c2cc(-c3ccc(OCC)cc3)nc3ccccc23)CC1 | n
COc1ccc(C)cc1S(=O)(=O)N1CCN(c2cccc(C(F)(F)F)c2)CC1 | n
COC(=O)c1ccc(NC(=O)Cn2nc(SC)n(N)c2=S)cc1 | n
Cn1c(=O)c2c(SCc3ccccn3)nc(-c3ccccc3)nc2n(C)c1=O | n
O=C(O)[C@H](Cc1ccccc1)NC(=O)N1CCOCC1 | n
Cc1nc2sccn2c1-c1csc(NCc2ccccc2)n1 | 63
COc1ccc(-c2nnc(SCc3nnc(-c4ccccc4)o3)n2C)cc1OC | n
COc1ccc(C(NC(=O)C(C)(C)C)NC(=O)C(C)(C)C)cc1 | n
COCCOC(=O)c1[nH]c2c(c1C)C(=O)C(C(=O)OC)C(C)C2 (configuration not stated) | n
O=C(c1ccc(Br)cc1)C1CCc2occc2C1=O (configuration not stated) | n
CC1CCc2nc(NC(=O)c3ccco3)sc2C1 (configuration not stated) | 62
O=C1CN(C(=O)CSc2nnnn2-c2ccc(Cl)cc2)c2ccccc2N1 | n
COc1ccccc1C1/C(=C(/O)c2ccc(Cl)cc2)C(=O)C(=O)N1CCN1CCOCC1 (configuration not stated) | n
COC(=O)[C@@H](NC(=O)NC1CCCc2ccccc21)C(C)C (some centres not stated) | n
Cc1occc1C(=O)Nc1ccc2ccccc2c1 | n
Cc1nnc2c3cnn(-c4ccc(Cl)cc4)c3ncn12 | n
Cn1c(-c2ccc3c(c2)OCO3)cnc1NC(=O)CCC(=O)NCCc1ccccc1 | n
SMILES | RORA inh
CCOC(=O)c1c(C)c(C(=O)NCc2ccc3c(c2)OCO3)c(C)n1C | n
COc1ccc(NC(=O)Nc2cccc(OC)c2)cc1 | n
CCC(C)[C@H](N)c1nnc(SCc2cccc(F)c2)o1 (some centres not stated) | n
COCCNS(=O)(=O)c1cccc2cccnc12 | n
O=C(Nc1cccc(Br)c1)c1ccn[nH]1 | n
CC1CCN(c2nc3ccc(C(=O)O)cc3s2)CC1 | 92.4
CCOC(=O)C1=C(C)SC2=NS(=O)(=O)CCN21 | n
CCCC(=O)Nc1ccc(C(=O)N2CCCC2)cc1 | n
CCCCNc1cc(=O)n(C)c(=O)[nH]1 | n
Cc1nnc(SCc2ccccc2Cl)n1CC1CCCO1 (configuration not stated) | n

High-throughput results from PubChem.
